Source: ChEMBL document CHEMBL4196056, “Zirconium catalyzed synthesis of 2-arylidene Indan-1,3-diones and evaluation of their inhibitory activity against NS2B-NS3 WNV protease” (Eur J Med Chem, 2018)
Calls of active or inactive are those of the source. The calls are words filed in the database; no cut-off is given here.

Tested on: not listed separately
Experiment: (§1) Inhibition of recombinant West Nile virus NS2B-NS3 protease using pERTKR-AMC as substrate preincubated for 30 mins followed by substrate addition by fluorescence assay
Details: not given
Outline: (§2)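 Same protease format (1 ng µL-1 enzyme, Tris/30% glycerol pH 9.5, 30 min preincubation at 21-22 °C, pERTKR-AMC, ex 360/em 460 nm). Eight inhibitor concentrations spanning 66-0.5 µmol L-1 were tested, with reads every 30 s for 5 min. Triplicate wells in three independent experiments; IC50 from four-parameter nonlinear regression (Hill slope).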

IC50 | SMILES
3 µM | O=C1C(=Cc2ccc(O)c(O)c2)C(=O)c2ccccc21
11 µM | O=C1C(=Cc2ccc(O)cc2)C(=O)c2ccccc21

Tested on: West Nile virus
Experiment: as §1
Details: not given
Outline: as §2

inhibition | SMILES
Dose-dependent effect | O=C1C(=Cc2ccc(O)c(O)c2)C(=O)c2ccccc21
Dose-dependent effect | O=C1C(=Cc2ccc(O)cc2)C(=O)c2ccccc21

Tested on: West Nile virus
Experiment: Inhibition of recombinant West Nile virus NS2B-NS3 protease at 16 umol/L using pERTKR-AMC as substrate preincubated for 30 mins followed by substrate addition by fluorescence assay
Details: not given
Outline: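 Single-point screen of purified, pre-activated recombinant WNV NS2B-NS3 at 1 ng µL-1 final, in 50 mmol L-1 Tris with 30% glycerol, pH 9.5, and 1% DMSO final. Enzyme and compound (16 µmol L-1 final) were held 30 min at 21-22 °C before pERTKR-AMC was added. Fluorescence (ex 360/em 460 nm) was read continuously, with buffer/DMSO as negative control. Triplicate wells in three independent experiments; one-way ANOVA.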

inhibition | SMILES
inactive | COc1ccc(C=C2C(=O)c3ccccc3C2=O)cc1
Active | COc1cc(C=C2C(=O)c3ccccc3C2=O)ccc1O
inactive | COc1ccc(C=C2C(=O)c3ccccc3C2=O)cc1OC
inactive | O=C1C(=Cc2ccccc2)C(=O)c2ccccc21
100% | O=C1C(=Cc2ccc(O)c(O)c2)C(=O)c2ccccc21
inactive | COc1cc(C=C2C(=O)c3ccccc3C2=O)cc(OC)c1OC
41% | O=C1C(=Cc2ccc(O)cc2)C(=O)c2ccccc21
Active | COc1cc(C=C2C(=O)c3ccccc3C2=O)cc(OC)c1O
Active | COc1ccc(C=C2C(=O)c3ccccc3C2=O)cc1O
inactive | N#Cc1ccc(C=C2C(=O)c3ccccc3C2=O)cc1
inactive | O=C1C(=Cc2ccc([N+](=O)[O-])cc2)C(=O)c2ccccc21
inactive | O=C1C(=Cc2ccc(F)cc2)C(=O)c2ccccc21
inactive | CN(C)c1ccc(C=C2C(=O)c3ccccc3C2=O)cc1
inactive | O=C1C(=Cc2ccc3c(c2)OCO3)C(=O)c2ccccc21
inactive | O=C1C(=Cc2ccc(Br)cc2)C(=O)c2ccccc21
inactive | O=C1C(=Cc2ccco2)C(=O)c2ccccc21

Tested on: not listed separately
Experiment: Non-competitive inhibition of recombinant West Nile virus NS2B-NS3 protease using pERTKR-AMC as substrate preincubated for 30 mins followed by substrate addition by Lineweaver-Burk plot analysis
Details: not given
Outline: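 Kinetic series with WNV protease at 37.04 nmol L-1 (1 ng µL-1), inhibitor at 2, 4 and 8 µmol L-1, and pERTKR-AMC at five levels ([…] as printed). Fluorescence was read every 30 s in triplicate wells, and velocities (RFU/min) were computed for each substrate/inhibitor pair. Ki came from nonlinear enzyme-kinetics regression.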

SMILES | Ki
O=C1C(=Cc2ccc(O)c(O)c2)C(=O)c2ccccc21 | 1.25 µM
O=C1C(=Cc2ccc(O)cc2)C(=O)c2ccccc21 | 12.3 µM

Tested on: not listed separately
Experiment: Cytotoxicity against African green monkey Vero cells after 24 hrs by MTT assay
Type: cell-based
Details: chlorocebus sabaeus
Outline: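 Vero cells (5 x 10^4/well) were exposed for 24 h at 37 °C to eight concentrations (4-1000 µmol L-1) in MEM with 2% FBS and 1% DMSO. MTT was added for 4 h, formazan was dissolved in DMSO, and absorbance was read at 550 nm. CC50 was derived by curve fitting.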

SMILES | CC50 at 24 h
O=C1C(=Cc2ccc(O)c(O)c2)C(=O)c2ccccc21 | 268 µM
O=C1C(=Cc2ccc(O)cc2)C(=O)c2ccccc21 | 89.7 µM

Tested on: dengue virus type 1
Experiment: Antiviral activity against Dengue virus 1 infected in African green monkey Vero cells assessed as decrease in viral infection preincubated for 1 hr followed by cell addition and subsequent incubation for 1 hr and measured after 5 to 6 days by crystal violet staining-based assay
Type: functional, organism-based
Details: not given
Outline: (§3)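 Virucidal plaque-reduction format. Virus suspension (50-100 PFU) was mixed 1:1 with compound at 3, 6, 12, 25, 50 or 100 µmol L-1 and held 1 h at 37 °C. The mixture went onto Vero monolayers (8 x 10^5 cells/well) for 1 h adsorption with shaking, then a 3% CMC overlay in 2x DMEM with 2% FBS for 5-6 days. Cells were formaldehyde-fixed and crystal violet-stained, plaques were counted, and EC50 came from nonlinear regression.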

EC50 | SMILES
7.97 µM | O=C1C(=Cc2ccc(O)c(O)c2)C(=O)c2ccccc21
46.6 µM | O=C1C(=Cc2ccc(O)cc2)C(=O)c2ccccc21

Tested on: dengue virus type 2
Experiment: Antiviral activity against Dengue virus 2 infected in African green monkey Vero cells assessed as decrease in viral infection preincubated for 1 hr followed by cell addition and subsequent incubation for 1 hr and measured after 5 to 6 days by crystal violet staining-based assay
Type: functional, organism-based
Details: not given
Outline: as §3

EC50 | SMILES
20.4 µM | O=C1C(=Cc2ccc(O)c(O)c2)C(=O)c2ccccc21
39.2 µM | O=C1C(=Cc2ccc(O)cc2)C(=O)c2ccccc21

Tested on: dengue virus type 3
Experiment: Antiviral activity against Dengue virus 3 infected in African green monkey Vero cells assessed as decrease in viral infection preincubated for 1 hr followed by cell addition and subsequent incubation for 1 hr and measured after 5 to 6 days by crystal violet staining-based assay
Type: functional, organism-based
Details: not given
Outline: as §3

EC50 | SMILES
1.82 µM | O=C1C(=Cc2ccc(O)c(O)c2)C(=O)c2ccccc21
21 µM | O=C1C(=Cc2ccc(O)cc2)C(=O)c2ccccc21

Tested on: dengue virus type 4
Experiment: Antiviral activity against Dengue virus 4 infected in African green monkey Vero cells assessed as decrease in viral infection preincubated for 1 hr followed by cell addition and subsequent incubation for 1 hr and measured after 5 to 6 days by crystal violet staining-based assay
Type: functional, organism-based
Details: not given
Outline: as §3

EC50 | SMILES
29.9 µM | O=C1C(=Cc2ccc(O)c(O)c2)C(=O)c2ccccc21
55.9 µM | O=C1C(=Cc2ccc(O)cc2)C(=O)c2ccccc21

Tested on: not listed separately
Experiment: Selectivity index, ratio of CC50 for African green monkey Vero cells to EC50 for Dengue virus 1 infected in African green monkey Vero cells
Type: toxicity
Details: Vero cells infected with Dengue virus 1, read-out: Ratio CC50/EC50
Outline: (§4)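 Selectivity index calculated as CC50 from the 24 h Vero MTT assay divided by EC50 from the virucidal plaque-reduction assay for each DENV serotype.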

SMILES | selectivity ratio
O=C1C(=Cc2ccc(O)c(O)c2)C(=O)c2ccccc21 | 34
O=C1C(=Cc2ccc(O)cc2)C(=O)c2ccccc21 | 2

Tested on: not listed separately
Experiment: Selectivity index, ratio of CC50 for African green monkey Vero cells to EC50 for Dengue virus 2 infected in African green monkey Vero cells
Type: toxicity
Details: Vero cells infected with Dengue virus 2, read-out: Ratio CC50/EC50
Outline: as §4

SMILES | selectivity ratio
O=C1C(=Cc2ccc(O)c(O)c2)C(=O)c2ccccc21 | 13
O=C1C(=Cc2ccc(O)cc2)C(=O)c2ccccc21 | 2

Tested on: not listed separately
Experiment: Selectivity index, ratio of CC50 for African green monkey Vero cells to EC50 for Dengue virus 3 infected in African green monkey Vero cells
Type: toxicity
Details: Vero cells infected with Dengue virus 3, read-out: Ratio CC50/EC50
Outline: as §4

SMILES | selectivity ratio
O=C1C(=Cc2ccc(O)c(O)c2)C(=O)c2ccccc21 | 147
O=C1C(=Cc2ccc(O)cc2)C(=O)c2ccccc21 | 4

Tested on: not listed separately
Experiment: Selectivity index, ratio of CC50 for African green monkey Vero cells to EC50 for Dengue virus 4 infected in African green monkey Vero cells
Type: toxicity
Details: Vero cells infected with Dengue virus 4, read-out: Ratio CC50/EC50
Outline: as §4

SMILES | selectivity ratio
O=C1C(=Cc2ccc(O)c(O)c2)C(=O)c2ccccc21 | 9
O=C1C(=Cc2ccc(O)cc2)C(=O)c2ccccc21 | 2
